≈ marks a conversion by molar mass, not a printed value.
Key:
Plasmodium falciparum [1] = assay: Antiplasmodial activity against multidrug-sensitive Plasmodium falciparum NF54 by [3H]-hypoxanthine incorporation assay; assay type: functional, organism-based
Method in brief: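 IC50 against P. falciparum NF54 was run with chloroquine and artesunate as reference drugs in every experiment. Values are the mean of at least 2 independent experiments.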

Plasmodium falciparum [2] = assay: Antiplasmodial activity against multidrug-resistant Plasmodium falciparum K1 by [3H]-hypoxanthine incorporation assay; assay type: functional, organism-based
Method in brief: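 In vitro IC50 against the multidrug-resistant K1 strain of P. falciparum. Chloroquine and artesunate were run as reference drugs in every experiment. Values are means of ≥2 independent experiments.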

[3] = Solubility of the compound in 0.01 M HCl at pH 2; assay type: physicochemical
Method in brief: (§1)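 Solubility was measured by a scaled-down shake flask method.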

[4] = Solubility of the compound in phosphate buffer at pH 6.5; assay type: physicochemical; method in brief: as §1
[5] = Metabolic stability of the compound in human liver microsomes at 0.1 uM after 30 mins by LC-MS/MS analysis; assay type: ADME; details: read-out: Stability
Method in brief: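 A one-point microsomal stability assay was used, expressed as the percentage of parent compound remaining after 30 min incubation.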

[6] = Degradation half-life in human liver microsomes at 0.1 uM by LC-MS/MS analysis; assay type: ADME
[7] = Intrinsic clearance in human liver microsomes assessed per mg of protein at 0.1 uM by LC-MS/MS analysis; assay type: ADME; details: read-out: CLH
[8] = Partition coefficient, log D of the compound at pH 7.4 by HPLC chromatographic method; assay type: physicochemical; details: octanol/water
Method in brief: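 logD was estimated by HPLC-DAD-MS.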

[9] = target: Voltage-gated inwardly rectifying potassium channel KCNH2 (Homo sapiens, UniProt Q12809); assay: Inhibition of human ERG expressed in CHO cells by patch clamp electrophysiology assay; assay type: cell-based
Chain of Voltage-gated inwardly rectifying potassium channel KCNH2 (Q12809 whole entry): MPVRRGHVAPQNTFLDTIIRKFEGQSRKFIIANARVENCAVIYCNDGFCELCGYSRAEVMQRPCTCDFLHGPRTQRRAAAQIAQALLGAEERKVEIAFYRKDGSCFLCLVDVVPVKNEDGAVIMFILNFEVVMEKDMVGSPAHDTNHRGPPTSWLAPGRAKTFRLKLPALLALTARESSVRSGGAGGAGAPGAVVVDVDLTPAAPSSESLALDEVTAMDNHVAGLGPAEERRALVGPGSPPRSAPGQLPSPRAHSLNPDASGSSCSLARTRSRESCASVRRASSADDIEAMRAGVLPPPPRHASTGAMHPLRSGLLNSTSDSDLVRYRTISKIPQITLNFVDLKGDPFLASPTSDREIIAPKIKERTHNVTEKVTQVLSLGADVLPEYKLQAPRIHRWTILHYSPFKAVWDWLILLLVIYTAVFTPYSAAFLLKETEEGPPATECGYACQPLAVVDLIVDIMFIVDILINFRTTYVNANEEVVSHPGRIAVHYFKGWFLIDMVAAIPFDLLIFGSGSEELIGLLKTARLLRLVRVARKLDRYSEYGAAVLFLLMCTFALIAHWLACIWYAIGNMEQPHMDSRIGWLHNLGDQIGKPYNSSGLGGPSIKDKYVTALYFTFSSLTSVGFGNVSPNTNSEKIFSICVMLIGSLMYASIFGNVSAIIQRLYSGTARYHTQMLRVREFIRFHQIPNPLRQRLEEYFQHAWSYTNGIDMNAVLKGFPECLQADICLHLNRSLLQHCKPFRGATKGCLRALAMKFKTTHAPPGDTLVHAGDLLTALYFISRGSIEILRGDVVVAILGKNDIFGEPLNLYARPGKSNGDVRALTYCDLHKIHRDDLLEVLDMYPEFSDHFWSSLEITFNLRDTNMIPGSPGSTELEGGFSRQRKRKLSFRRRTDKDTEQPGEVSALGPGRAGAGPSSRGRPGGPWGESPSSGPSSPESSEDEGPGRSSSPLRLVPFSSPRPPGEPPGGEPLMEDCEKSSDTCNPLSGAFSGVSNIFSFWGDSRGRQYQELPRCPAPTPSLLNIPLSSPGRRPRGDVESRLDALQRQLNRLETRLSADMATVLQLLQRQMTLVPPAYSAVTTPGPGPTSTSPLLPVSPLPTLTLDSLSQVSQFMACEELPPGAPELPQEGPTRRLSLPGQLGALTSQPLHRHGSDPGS

Mus musculus = assay: Acute toxicity in GFP-transfected Plasmodium berghei ANKA infected NMRI mouse at 50 mg/kg, po qd for 4 days; assay type: organism-based; details: in vivo, 96 h
Method in brief: (§2)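 P. berghei-infected mice dosed orally at 50 mg/kg once daily for 4 days. Compound was dissolved or suspended in a standard non-solubilizing HPMC suspension vehicle. Mice were watched for acute toxicity after dosing. Parasitemia reduction was calculated against untreated infected controls, and survival was recorded as mean survival time in days.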

Plasmodium berghei [10] = assay: Antimalarial activity against GFP-transfected Plasmodium berghei ANKA infected in NMRI mouse assessed as mean survival time at 50 mg/kg, po qd for 4 days by flow cytometry analysis; assay type: functional; method in brief: as §2
Plasmodium berghei [11] = assay: Antimalarial activity against GFP-transfected Plasmodium berghei ANKA infected in NMRI mouse assessed as reduction of parasitemia in blood at 50 mg/kg, po qd for 4 days by flow cytometry analysis; assay type: functional; parameters: scale not given: the % may be the effect or the level left
Method in brief: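 In P. berghei-infected mice, compound was dissolved or suspended in a standard non-solubilizing HPMC suspension vehicle and given orally once daily for 4 days (4 × 50 mg/kg). Parasitemia reduction was expressed as % relative to untreated control mice. Mean survival time in days was also recorded.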

Row | Structure (SMILES) | IC50 (Plasmodium falciparum [1]) | IC50 (Plasmodium falciparum [2]) | solubility [3] | solubility [4] | remaining at 0.5 h, 0.1 µM [5] | further results
1 | Nc1nc(N2CCC(O)CC2)c2sc(-c3ccc(C(F)(F)F)cc3)cc2n1 | > 2540 nM |  |  |  |  | 
2 | CNc1nc(NCCCN)c2sc(-c3ccc(C(F)(F)F)cc3)cc2n1 | > 2610 nM | > 2610 nM |  |  |  | 
3 | CNc1nc(NCCCO)c2sc(-c3ccc(C(F)(F)F)cc3)cc2n1 | 111 nM | 233 nM |  |  |  | 
4 | CNc1nc(OCCCN(C)C)c2sc(-c3ccc(C(F)(F)F)cc3)cc2n1 | 1830 nM | > 2440 nM | 174 µg/mL (≈ 424 µM) | 174 µg/mL (≈ 424 µM) |  | 
5 | CNc1nc(NCCN2CCNCC2)c2sc(-c3ccc(C(F)(F)F)cc3)cc2n1 | 34 nM | 37 nM | 203 µg/mL (≈ 465 µM) | 115 µg/mL (≈ 263 µM) | 100% | 
6 | CNc1nc(NCCCN2CCOCC2)c2sc(-c3ccc(C(F)(F)F)cc3)cc2n1 | 43 nM |  | 196 µg/mL (≈ 434 µM) | 96 µg/mL (≈ 213 µM) |  | half-life at 0.1 µM [6]: 0.398 h; microsomal CLint at 0.1 µM [7]: 72.4 µL/min/mg
7 | CNc1nc(NCCN2CCOCC2)c2sc(-c3ccc(C(F)(F)F)cc3)cc2n1 | 80 nM | 121 nM | 213 µg/mL (≈ 487 µM) | 42 µg/mL (≈ 96 µM) | 51% | 
8 | CNc1nc(N)c2sc(-c3ccc(C(F)(F)F)cc3)cc2n1 | 1160 nM |  | > 100 µg/mL | 3.1 µg/mL (≈ 9.56 µM) |  | chromatographic logD [8]: 3.4
9 | CNc1nc(NCC(F)(F)F)c2sc(-c3ccc(C(F)(F)F)cc3)cc2n1 | 47 nM | 138 nM | 28 µg/mL (≈ 68.9 µM) | < 5 µg/mL | 75% | IC50 [9]: > 33000 nM
10 | CNc1nc(NC(C)(C)C)c2sc(-c3ccc(C(F)(F)F)cc3)cc2n1 | 116 nM |  | 1.6 µg/mL (≈ 4.21 µM) | < 1.6 µg/mL |  | chromatographic logD [8]: > 5.3; half-life at 0.1 µM [6]: 2.07 h; microsomal CLint at 0.1 µM [7]: 14 µL/min/mg
11 | CNc1nc(NC2CC2)c2sc(-c3ccc(C(F)(F)F)cc3)cc2n1 | 137 nM | 447 nM | 120 µg/mL (≈ 329 µM) | < 5 µg/mL |  | half-life at 0.1 µM [6]: 1.15 h; microsomal CLint at 0.1 µM [7]: 25.2 µL/min/mg
12 | CNc1nc(N2CCNCC2)c2sc(-c3ccc(C(F)(F)F)cc3)cc2n1 | 95 nM |  |  |  |  | 
13 | CNc1nc(NC2CCOCC2)c2sc(-c3ccc(C(F)(F)F)cc3)cc2n1 | 47 nM | 140 nM | < 5 µg/mL | < 5 µg/mL | 100% | 
14 | CNc1nc(Nc2cccc(C(N)=O)c2)c2sc(-c3ccc(C(F)(F)F)cc3)cc2n1 | 52 nM | 113 nM | 85 µg/mL (≈ 192 µM) | 8 µg/mL (≈ 18 µM) | 83% | 
15 | CNc1nc(-c2ccc(C(F)(F)F)cc2)c2sc(-c3ccc(C(F)(F)F)cc3)cc2n1 | > 2210 nM |  |  |  |  | 
16 | CN(C)CCCNc1nc(N)nc2cc(-c3ccc(C(F)(F)F)cc3)sc12 | 57 nM |  | 210 µg/mL (≈ 531 µM) | 148 µg/mL (≈ 374 µM) | 94% | half-life at 0.1 µM [6]: 1.73 h; microsomal CLint at 0.1 µM [7]: 16.9 µL/min/mg
17 | CN(C)CCCNc1nc(N(C)C)nc2cc(-c3ccc(C(F)(F)F)cc3)sc12 | 100 nM |  | 212 µg/mL (≈ 501 µM) | 168 µg/mL (≈ 397 µM) | 66% | 
18 | CN(C)CCCNc1ncnc2cc(-c3ccc(C(F)(F)F)cc3)sc12 | 500 nM |  | 209 µg/mL (≈ 549 µM) | 205 µg/mL (≈ 539 µM) | 91% | 

Row | Structure (SMILES) | IC50 (Plasmodium falciparum [1]) | IC50 (Plasmodium falciparum [2]) | solubility [3] | solubility [4] | remaining at 0.5 h, 0.1 µM [5] | further results
19 | CN(C)CCCNc1nc(Cl)nc2cc(-c3ccc(C(F)(F)F)cc3)sc12 | 1080 nM |  |  |  |  | 
20 | COc1nc(NCCCN(C)C)c2sc(-c3ccc(C(F)(F)F)cc3)cc2n1 | 1390 nM | 1400 nM | 214 µg/mL (≈ 521 µM) | < 5 µg/mL |  | half-life at 0.1 µM [6]: > 1.67 h; microsomal CLint at 0.1 µM [7]: < 17 µL/min/mg
21 | CN(C)CCCNc1nc(NCc2ccccc2)nc2cc(-c3ccc(C(F)(F)F)cc3)sc12 | 42 nM |  | 208 µg/mL (≈ 428 µM) | < 5 µg/mL | 100% | 
22 | CN(C)CCCNc1nc(N2CCNCC2)nc2cc(-c3ccc(C(F)(F)F)cc3)sc12 | 164 nM |  | 198 µg/mL (≈ 426 µM) | 178 µg/mL (≈ 383 µM) |  | half-life at 0.1 µM [6]: > 1.67 h; microsomal CLint at 0.1 µM [7]: < 17 µL/min/mg
23 | CN(C)CCCNc1nc(N2CCOCC2)nc2cc(-c3ccc(C(F)(F)F)cc3)sc12 | > 2150 nM |  | 211 µg/mL (≈ 453 µM) | < 5 µg/mL | 92% | 
24 | CS(=O)(=O)c1ccc(-c2nc(N3CCNCC3)nc3cc(-c4ccc(C(F)(F)F)cc4)sc23)cc1 | 1460 nM |  | 174 µg/mL (≈ 336 µM) | < 5 µg/mL |  | 
25 | Nc1nc(NC2CCNCC2)c2sc(-c3ccc(C(F)(F)F)cc3)cc2n1 | 25 nM | 24 nM | 168 µg/mL (≈ 427 µM) | 168 µg/mL (≈ 427 µM) | 100% | Activity (Mus musculus): Non-toxic; chromatographic logD [8]: 2.4; half-life at 0.1 µM [6]: > 2.5 h; microsomal CLint at 0.1 µM [7]: < 11.6 µL/min/mg; MSD (Plasmodium berghei [10]): 7 days; Activity (Plasmodium berghei [11]): 78%
26 | Nc1nc(NC2CCCNC2)c2sc(-c3ccc(C(F)(F)F)cc3)cc2n1 (stereo not drawn) | 36 nM |  | 125 µg/mL (≈ 318 µM) | 125 µg/mL (≈ 318 µM) | 69% | 
27 | CN1CCC(Nc2nc(N)nc3cc(-c4ccc(C(F)(F)F)cc4)sc23)CC1 | 50 nM |  | 147 µg/mL (≈ 361 µM) | 147 µg/mL (≈ 361 µM) | 95% | 
28 | Nc1nc(NC2CCCCC2)c2sc(-c3ccc(C(F)(F)F)cc3)cc2n1 | 168 nM |  |  |  |  | 
29 | Nc1nc(NC2CCNC2)c2sc(-c3ccc(C(F)(F)F)cc3)cc2n1 (stereo not drawn) | 100 nM | 116 nM | 155 µg/mL (≈ 409 µM) | 155 µg/mL (≈ 409 µM) |  | IC50 [9]: 2400 nM; half-life at 0.1 µM [6]: > 2.5 h; microsomal CLint at 0.1 µM [7]: < 11.6 µL/min/mg
30 | Nc1nc(NC2CNC2)c2sc(-c3ccc(C(F)(F)F)cc3)cc2n1 | 936 nM |  |  |  |  | 
31 | Nc1nc(NC2CCOCC2)c2sc(-c3ccc(C(F)(F)F)cc3)cc2n1 | 451 nM |  | < 5 µg/mL | < 5 µg/mL | 98% | IC50 [9]: 700 nM
32 | Nc1nc(NC2CCS(=O)(=O)CC2)c2sc(-c3ccc(C(F)(F)F)cc3)cc2n1 | 678 nM |  |  |  |  | 
33 | N#CC1CCN(c2nc(N)nc3cc(-c4ccc(C(F)(F)F)cc4)sc23)CC1 | > 2480 nM |  |  |  |  | 
34 | Nc1nc(N2CCC(F)(F)CC2)c2sc(-c3ccc(C(F)(F)F)cc3)cc2n1 | > 2380 nM |  |  |  |  | 
35 | C[C@H]1[C@H](OC(=O)CCC(=O)O)O[C@@H]2O[C@@]3(C)CC[C@H]4[C@H](C)CC[C@@H]1[C@@]24OO3 [ARTESUNATE] | 4 nM | 3 nM |  |  |  | 

Source: ChEMBL document CHEMBL3616374, “Structure-Activity Relationship Studies of Orally Active Antimalarial 2,4-Diamino-thienopyrimidines” (J Med Chem, 2015)
